Data as given in paper PMC3787871 (Bioorganic & medicinal chemistry letters, 2008).
“Also recorded” adds a separate entry of the source.

Tests used:
mGluR4 [1] = conditions: cited from earlier work; for EC50: mGluR4 PAM
mGluR1 [2] = target: T1, mGluR1 (Homo sapiens, UniProt Q13255); conditions: cited from earlier work
[3] = tested on: preclinical Parkinson's disease models; conditions: cited from earlier work
mGluR4 [4] = conditions: cited from earlier work
mGluR1 [5] = target: T1, mGluR1; assay: mGluR1 antagonist activity; assay type: cell-based
mGluR4 [6] = target: T2, mGluR4 (Homo sapiens, UniProt Q14833); assay: Potentiation of an EC20 of glutamate in human mGluR4/Gqi5 CHO cells; assay type: cell-based; conditions: for mGluR4 PAM activity (in words): potentiation of EC20 glutamate, mGluR4/Gqi5 CHO cells; for loss in potency relative to 6: mGluR4 PAM EC50 versus re-synthesized 6
T2 sequence (Q14833 33-912): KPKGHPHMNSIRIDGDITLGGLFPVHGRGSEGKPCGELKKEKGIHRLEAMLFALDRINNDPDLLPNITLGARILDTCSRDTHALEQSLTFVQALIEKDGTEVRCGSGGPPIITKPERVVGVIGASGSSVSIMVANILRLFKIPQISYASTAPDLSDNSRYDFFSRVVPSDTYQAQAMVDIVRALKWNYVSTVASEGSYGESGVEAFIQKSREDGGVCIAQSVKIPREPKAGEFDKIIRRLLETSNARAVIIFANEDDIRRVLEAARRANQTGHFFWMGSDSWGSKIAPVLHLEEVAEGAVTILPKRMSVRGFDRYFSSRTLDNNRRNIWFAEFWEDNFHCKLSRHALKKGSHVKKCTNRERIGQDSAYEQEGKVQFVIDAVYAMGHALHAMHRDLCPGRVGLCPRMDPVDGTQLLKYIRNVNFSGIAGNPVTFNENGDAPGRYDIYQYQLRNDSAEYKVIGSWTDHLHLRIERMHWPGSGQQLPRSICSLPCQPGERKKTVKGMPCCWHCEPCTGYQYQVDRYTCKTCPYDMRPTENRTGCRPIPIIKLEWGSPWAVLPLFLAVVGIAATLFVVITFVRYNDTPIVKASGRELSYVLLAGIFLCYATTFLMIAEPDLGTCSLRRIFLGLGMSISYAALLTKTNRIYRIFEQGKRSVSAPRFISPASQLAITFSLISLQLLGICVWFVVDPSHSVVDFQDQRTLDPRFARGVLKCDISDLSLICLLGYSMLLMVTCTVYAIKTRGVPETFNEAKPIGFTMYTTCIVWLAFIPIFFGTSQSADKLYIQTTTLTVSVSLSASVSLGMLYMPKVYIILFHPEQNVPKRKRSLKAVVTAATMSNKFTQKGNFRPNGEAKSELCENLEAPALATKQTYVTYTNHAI

mGluR4 [7] = target: T2, mGluR4; assay: Receptor activation in mGluR4/Gqi5 CHO cells in the absence of glutamate; assay type: cell-based; conditions: no EC20 glutamate added
mGluR1 [8] = target: T1, mGluR1; assay: EC20 activation assay, mGluR1; assay type: cell-based; conditions: at 30 μM
mGluR8 = mGluR8 (Homo sapiens, UniProt O00222); assay: EC20 activation assay, mGluR8; assay type: cell-based; conditions: at 30 μM
mGluR8, sequence (O00222 34-908, species assumed): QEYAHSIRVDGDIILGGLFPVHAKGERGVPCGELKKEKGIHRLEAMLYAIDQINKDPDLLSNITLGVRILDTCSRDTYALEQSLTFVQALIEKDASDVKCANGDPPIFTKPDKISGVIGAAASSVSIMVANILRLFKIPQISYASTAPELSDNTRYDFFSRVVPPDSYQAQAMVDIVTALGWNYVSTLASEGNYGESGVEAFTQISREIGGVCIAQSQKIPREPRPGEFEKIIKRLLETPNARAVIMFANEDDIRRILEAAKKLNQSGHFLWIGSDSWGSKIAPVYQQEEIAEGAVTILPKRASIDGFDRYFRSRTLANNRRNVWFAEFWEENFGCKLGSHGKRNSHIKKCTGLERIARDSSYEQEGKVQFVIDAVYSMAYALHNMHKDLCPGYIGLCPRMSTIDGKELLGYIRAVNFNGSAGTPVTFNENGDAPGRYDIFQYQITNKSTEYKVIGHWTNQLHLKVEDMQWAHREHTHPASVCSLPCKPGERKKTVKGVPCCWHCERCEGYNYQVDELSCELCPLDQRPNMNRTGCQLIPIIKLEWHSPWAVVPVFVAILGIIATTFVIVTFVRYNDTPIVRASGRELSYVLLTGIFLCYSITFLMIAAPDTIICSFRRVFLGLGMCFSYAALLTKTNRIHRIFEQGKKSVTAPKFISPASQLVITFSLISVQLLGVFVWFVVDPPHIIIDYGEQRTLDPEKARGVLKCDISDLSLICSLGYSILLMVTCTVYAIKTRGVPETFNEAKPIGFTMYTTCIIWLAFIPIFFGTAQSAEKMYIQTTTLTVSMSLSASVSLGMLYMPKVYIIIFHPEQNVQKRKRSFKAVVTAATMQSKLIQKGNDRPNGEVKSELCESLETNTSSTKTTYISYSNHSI

mGluRs = assay: Selectivity screen across the mGluRs; assay type: cell-based
mGluR4 [9] = target: T2, mGluR4; assay type: cell-based; conditions: at 30 μM compound
Procedure, shortened: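 Human mGluR4 co-expressed with chimeric Gqi5 in CHO cells. Glutamate concentration–response curves run with and without 30 μM test compound; fold shift taken as the leftward displacement of the glutamate curve. Responses expressed as % of maximal glutamate response. Average of at least three independent determinations, each in triplicate.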

T1 sequence (Q13255 19-1194): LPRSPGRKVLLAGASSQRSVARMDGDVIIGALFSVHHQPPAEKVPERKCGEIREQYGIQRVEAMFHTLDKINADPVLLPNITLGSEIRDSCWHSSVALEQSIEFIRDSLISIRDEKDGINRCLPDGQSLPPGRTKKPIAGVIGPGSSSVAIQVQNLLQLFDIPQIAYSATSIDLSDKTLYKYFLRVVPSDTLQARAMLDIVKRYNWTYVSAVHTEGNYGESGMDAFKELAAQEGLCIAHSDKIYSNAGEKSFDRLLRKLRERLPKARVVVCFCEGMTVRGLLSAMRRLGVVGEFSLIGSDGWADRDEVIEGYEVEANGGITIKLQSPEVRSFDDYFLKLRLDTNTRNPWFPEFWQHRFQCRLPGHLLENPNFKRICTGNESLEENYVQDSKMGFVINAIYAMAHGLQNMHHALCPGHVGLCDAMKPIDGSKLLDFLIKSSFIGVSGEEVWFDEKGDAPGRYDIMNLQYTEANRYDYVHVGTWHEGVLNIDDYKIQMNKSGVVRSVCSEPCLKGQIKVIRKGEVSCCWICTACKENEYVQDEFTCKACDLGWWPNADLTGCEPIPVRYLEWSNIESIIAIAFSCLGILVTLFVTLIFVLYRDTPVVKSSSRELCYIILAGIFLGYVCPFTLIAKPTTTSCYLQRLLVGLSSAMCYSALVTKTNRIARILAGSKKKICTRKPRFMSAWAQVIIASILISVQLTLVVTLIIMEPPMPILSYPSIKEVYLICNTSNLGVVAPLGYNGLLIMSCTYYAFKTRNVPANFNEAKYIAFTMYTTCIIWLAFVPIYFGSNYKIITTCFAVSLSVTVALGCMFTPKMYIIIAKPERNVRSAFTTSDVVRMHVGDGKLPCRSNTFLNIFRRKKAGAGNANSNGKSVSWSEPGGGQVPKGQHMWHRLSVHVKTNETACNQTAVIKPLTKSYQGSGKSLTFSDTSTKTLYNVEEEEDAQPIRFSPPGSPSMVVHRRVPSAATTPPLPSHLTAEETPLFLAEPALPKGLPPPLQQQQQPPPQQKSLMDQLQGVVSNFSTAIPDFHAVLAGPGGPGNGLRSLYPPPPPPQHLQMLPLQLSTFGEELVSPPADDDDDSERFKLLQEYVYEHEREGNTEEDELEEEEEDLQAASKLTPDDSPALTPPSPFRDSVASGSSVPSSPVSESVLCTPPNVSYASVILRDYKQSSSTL

In the case of `Cc1ccc(-n2ncc3c(N4CCCC(C)C4)ncnc32)c(C)c1` (stereo not shown) [Compound 4], the “fold shift of the glutamate response” value (mGluR4 [1]) is listed as 11.8 fold, the EC50 (mGluR4 [1]) is listed as 5 µM and the “mGluR1 antagonist activity (in words)” value (mGluR1 [2]) is listed as “significant mGluR1 antagonist activity”. For the same molecule, the IC50 (mGluR1 [2]; read-out: IC50 (full antagonist of mGluR1)) was 2.6 µM.

For `O=C(O)[C@H]1CCCC[C@H]1C(=O)Nc1cc(Cl)cc(Cl)c1` [Compound 5], the EC50 (mGluR4 [1]) is given as 0.75 µM, the “efficacy in preclinical Parkinson's disease models” value [3] is given as “displayed efficacy in preclinical Parkinson’s disease models” and the allosteric agonist activity (mGluR4 [4]) is given as “significant allosteric agonist activity”.

For `Cc1nc2ccccc2nc1N/N=C/c1ccc(O)cc1` [Compound 6, (E)-4-((2-(3-methylquinoxalin-2-yl)hydrazono)methyl) phenol], the mGluR1 antagonist activity (mGluR1 [5]) was “devoid of mGluR1 antagonist activity; also recorded: did not exhibit mGluR1 antagonist activity”, the EC50 (mGluR4 [6]) was 0.65 µM and the “mGluR4 PAM activity (in words)” value (mGluR4 [6]) was “Concentration-dependent potentiation”. For the same molecule, the “effect on mGluR4 in the absence of glutamate” value (mGluR4 [7]) was “no effect; also recorded: do not elicit receptor activation”, the “activation of mGluR1” value (mGluR1 [8]) was “moderate activation” and the “activation of mGluR8” value (mGluR8) was “moderate activation”. For the same molecule, the “antagonism of mGluRs” value (mGluRs; EC80 assay) was “not an antagonist of any mGluR” and the “selectivity across the mGluRs” value (mGluRs; activation (EC20 glutamate potentiation) and inhibition (depression of EC80) assays) was “highly selective for mGluR4”.

In the case of `Cc1ccc(N2C(=O)c3ccccc3NC2C(C)c2ccccc2)cc1` (stereo not shown) [Compound 7], the EC50 (mGluR4 [6]) is reported as 1.8 µM and the “fold shift of the glutamate response curve (leftward)” value (mGluR4 [9]) is reported as 2.7 fold.

In the case of `Cc1nc2ccccc2nc1N/N=C/c1cccc(O)c1` [Compound 12a], the “loss in potency relative to 6” value (mGluR4 [6]) is reported as greater than 3 fold.

With `Cc1nc2ccccc2nc1N/N=C/c1ccccc1O` [Compound 12b] the “loss in potency relative to 6” value (mGluR4 [6]) was greater than 6 fold.

With `Cc1nc2ccccc2nc1N/N=C/c1ccc(F)cc1` [Compound 12c] the “mGluR4 PAM activity (in words)” value (mGluR4 [6]) was “afforded mGluR4 PAM activity”.

In the case of `Cc1nc2ccccc2nc1N/N=C/c1ccccc1` [Compound 12d], the “mGluR4 PAM activity (in words)” value (mGluR4 [6]) is reported as “afforded mGluR4 PAM activity”.

For `O=C(Nc1ccccc1)[C@]12C[C@H]1/C(=N\O)c1ccccc1O2` [PHCCC, N-phenyl-7-(hydroxyimino) cyclopropa(b)chromen-1a-carboxamide], the “mGluR1 antagonist activity (in words)” value (mGluR1 [2]) is given as “significant mGluR1 antagonist activity”.
